Results gathered from unrelated publications.
Effect on: cell growth or viability

SMILES | cell line | technique | time | IC50 [µM]
CO[C@]12C[C@@H](COC(=O)c3cncc(Br)c3)CN(C)[C@@H]1Cc1cn(C)c3cccc2c13 | HNE1 | MTT | 48 h | 1.45
O=C1CCN2C(=O)c3ccccc3C2C(=O)Nc2cc(F)ccc21 (centres unmarked) | L6 | – | – | > 300
N=C(NN=CCc1ccc(OC(F)(F)F)cc1)NN=CCc1ccc(OC(F)(F)F)cc1 | L6 | resazurin | 70 h | 4.02
O=C1c2ccccc2C23C(=O)Nc4ccccc4C2(O)CCN13 (centres unmarked) | L6 | – | – | > 330
COc1cc2nc(N3CCN(C(=O)c4ccco4)CC3)nc(N)c2cc1OC | HK-1 | MTT | 48 h | 30
CNC(=O)c1cc(Oc2ccc(NC(=O)Nc3ccc(Cl)c(C(F)(F)F)c3)cc2)ccn1 | NCI-H460 | MTT | 72 h | 3.81
N=C(NN=Cc1ccc(OC(F)F)cc1)NN=Cc1ccc(OC(F)F)cc1 | L6 | resazurin | 70 h | 13.4
COc1cc2nc(N3CCN(C(=O)C4COc5ccccc5O4)CC3)nc(N)c2cc1OC (centres unmarked) | HNE1 | MTT | 48 h | 22.4
C=CC(=O)N1CCN(c2nc(=O)n(-c3c(C)ccnc3C(C)C)c3nc(-c4c(O)cccc4F)c(F)cc23)[C@@H](C)C1 | KYSE-410 | ATP luminescence | – | 0.0676
COc1cc2c3c(n(CCCn4ccnc4)c(=O)c2cc1OC)-c1nc2c(cc1C3=O)OCO2 | RS4-11 | MTS | 72 h | 0.12
CC(C)C[C@@H]1NC(=O)CNC(=O)[C@H](CC(N)=O)NC(=O)[C@H](CCCNC(=N)N)NC(=O)[C@H]([C@@H](C)O)NC(=O)[C@@H]2CSSC[C@@H]3NC(=O)[C@H]([C@@H](C)O)NC(=O)CNC(=O)CNC(=O)[C@H](C(C)C)NC(=O)[C@@H]4CSSC[C@H](NC(=O)[C@H]([C@@H](C)O)NC(=O)[C@H](CSSC[C@H](NC(=O)[C@H](C(C)C)NC(=O)[C@@H]5CCCN5C1=O)C(=O)NCC(=O)N[C@@H](CCC(=O)O)C(=O)N[C@@H]([C@@H](C)O)C(=O)N4)NC(=O)CNC(=O)[C@@H]1CCCN1C(=O)[C@H]([C@@H](C)O)NC(=O)[C@H](CC(N)=O)NC3=O)C(=O)N[C@@H](CO)C(=O)N[C@@H](Cc1c[nH]c3ccccc13)C(=O)N1CCC[C@H]1C(=O)N[C@@H](C(C)C)C(=O)N2 | Sf9 | MTT | 24 h | 2.8
N#Cc1cccc(CC=NNC(=N)NN=CCc2cccc(C#N)c2)c1 | L6 | resazurin | 70 h | 2.63
CN1C(=O)C2c3ccccc3C(=O)N2CCC(=O)c2ccccc21 (centres unmarked) | L6 | – | – | > 300
Cc1cc(/C=C/C#N)cc(C)c1Nc1ccnc(Nc2ccc(C#N)cc2)n1 | HK-1 | MTT | 48 h | 7.59
CCNCCCn1c2c(c3cc(OC)c(OC)cc3c1=O)C(=O)c1cc3c(nc1-2)OCO3 | RS4-11 | MTS | 72 h | 0.038
CCOC(=O)c1ccc2c(c1)C(=O)CCN1C(=O)c3ccccc3C1C(=O)N2 (centres unmarked) | L6 | – | – | > 260
CC1(C)CCC(CN2CCN(c3ccc(C(=O)NS(=O)(=O)c4ccc(NCC5CCOCC5)c([N+](=O)[O-])c4)c(Oc4cnc5[nH]ccc5c4)c3)CC2)=C(c2ccc(Cl)cc2)C1 | RS4-11 | ATP luminescence | 48 h | 0.0045
C=C(F)C(=O)N1CCN(c2nc(OC[C@@H]3CCCN3C)nc3c2CCN(c2cccc4cccc(Cl)c24)C3)C[C@@H]1CC#N | KYSE-410 | ATP luminescence | – | 3.07
N=C(NN=CCc1ccc(OC(F)F)cc1)NN=CCc1ccc(OC(F)F)cc1 | L6 | resazurin | 70 h | 2.03
CC12C(=O)Nc3ccccc3C(=O)CCN1C(=O)c1ccccc12 (centres unmarked) | L6 | – | – | > 300
COc1cc2c3c(n(CCCN4CCOCC4)c(=O)c2cc1OC)-c1nc2c(cc1C3=O)OCO2 | RS4-11 | MTS | 72 h | 0.283
N#Cc1cccc(C=NNC(=N)NN=Cc2cccc(C#N)c2)c1 | L6 | resazurin | 70 h | 6.65
O=C1CCC(N2Cc3c(C#CC4CCN(C(=O)[C@H]5CC[C@H](NC(=O)[C@H]6NC7(CCCCC7)[C@]7(C(=O)Nc8cc(Cl)ccc87)[C@H]6c6cccc(Cl)c6F)CC5)CC4)cccc3C2=O)C(=O)N1 (some centres unmarked) | RS4-11 | – | – | 0.062
